Measured values: ChEMBL document CHEMBL4765446, “Synthesis of ticagrelor analogues belonging to 1,2,3-triazolo[4,5-d]pyrimidines and study of their antiplatelet and antibacterial activity” (2020)
Values after ≈ are worked out from the molar mass of the structure shown.

Tests used:
Plasma = test: Antiplatelet activity in human platelet-rich plasma assessed as inhibition of ADP-induced platelet aggregation at 1.8 uM preincubated for 10 mins followed by ADP addition and measured for 10 mins by light transmission aggregometry relative to control; assay type: functional; conditions: time 20 min
Outline: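 Citrated (3.2%) venous blood from drug-free healthy volunteers aged 20–40 years; PRP from 100 × g 15 min spin, adjusted to 250000/µl with autologous PPP (800 × g 15 min). Compound or vehicle (1% DMSO) preincubated 10 min, then stirring at 1200 rpm, 37 °C, and ADP 10 µM added. Aggregation followed 10 min; AUC expressed as fold-inhibition vs vehicle, mean ± S.D., n = 4–21 donors, Wilcoxon paired test.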

Staphylococcus aureus = test: Antibacterial activity against methicillin-resistant Staphylococcus aureus BAA-1556 by broth microdilution method; assay type: functional
Outline: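 Single colony from Brain Heart Infusion agar grown overnight in BHI broth, aerobic, 37 °C, 190 rpm. Diluted 100-fold in Mueller-Hinton broth, grown to exponential phase. About 5.10^5 CFU/ml then incubated with or without a range of concentrations, vehicle 1% DMSO. Growth read as OD600. MIC per EUCAST is the lowest concentration with no visible growth, i.e. ΔOD600 versus blank (medium + 1% DMSO) equal to zero.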

| Compound | fold change (FC) (Plasma) | MIC (Staphylococcus aureus) [µM] |
| --- | --- | --- |
| CCCSc1nc(N[C@@H]2C[C@H]2c2ccc(F)c(F)c2)c2nnn([C@@H]3C[C@H](O)[C@@H](O)[C@H]3O)c2n1 | 4.8 | 25 (≈ 12 µg/mL) |
| CCCSc1nc(N[C@@H]2C[C@H]2c2ccccc2)c2nnn([C@@H]3C[C@H](OCCO)[C@@H](O)[C@H]3O)c2n1 | 3.1 | > 200 |
| O[C@@H]1[C@H](O)[C@@H](O)C[C@H]1n1nnc2c(N[C@@H]3C[C@H]3c3ccc(F)c(F)c3)nc(Cl)nc21 | 1.1 | > 200 |
| C[C@@H](O)CSc1nc(N[C@@H]2C[C@H]2c2ccc(F)c(F)c2)c2nnn([C@@H]3C[C@H](O)[C@@H](O)[C@H]3O)c2n1 | 6.2 | > 200 |
| OCCCSc1nc(N[C@@H]2C[C@H]2c2ccc(F)c(F)c2)c2nnn([C@@H]3C[C@H](OCCO)[C@@H](O)[C@H]3O)c2n1 | 1 | > 200 |
| C[C@H](O)CSc1nc(N[C@@H]2C[C@H]2c2ccc(F)c(F)c2)c2nnn([C@@H]3C[C@H](O)[C@@H](O)[C@H]3O)c2n1 | 2 | > 200 |
| CCn1nnc2c(N[C@@H]3C[C@H]3c3ccc(F)c(F)c3)nc(SC)nc21 | 0.87 | > 200 |
| CCCSc1nc(N[C@@H]2C[C@H]2c2ccc(F)c(F)c2)c2nnn(CC)c2n1 | 0.97 | > 200 |
| CCCSc1nc(N[C@@H]2C[C@H]2c2ccc(F)c(F)c2)c2nnn(C)c2n1 | 1.08 | > 200 |
| CCCSc1nc(NCCc2ccc(F)c(F)c2)c2nnn([C@@H]3C[C@H](OCCO)[C@@H](O)[C@H]3O)c2n1 | 1.1 | > 200 |
| CC(O)CSc1nc(N[C@@H]2C[C@H]2c2ccc(F)c(F)c2)c2nnn([C@@H]3C[C@H](OCCO)[C@@H](O)[C@H]3O)c2n1 (stereo partly specified) | 1.7 | > 200 |
| CSc1nc(N[C@@H]2C[C@H]2c2ccc(F)c(F)c2)c2nnn(C)c2n1 | 0.94 | > 200 |
| OCCCSc1nc(N[C@@H]2C[C@H]2c2ccc(F)c(F)c2)c2nnn([C@@H]3C[C@H](O)[C@@H](O)[C@H]3O)c2n1 | 2.7 | > 200 |
| CCCSc1nc(N[C@@H]2C[C@H]2c2ccc(F)c(F)c2)c2nnn(C3CCCC3)c2n1 | 1 | > 200 |
| CCCSc1nc(N)c2nnn([C@@H]3C[C@H](O)[C@@H](O)[C@H]3O)c2n1 | 1.1 | > 200 |
| CCCSc1nc(N)c2nnn([C@@H]3C[C@H](OCCO)[C@@H](O)[C@H]3O)c2n1 | 1.1 | > 200 |
| CCSc1nc(N[C@@H]2C[C@H]2c2ccc(F)c(F)c2)c2nnn(CC)c2n1 | 0.91 | > 200 |
| CCCSc1nc(NC2CC2)c2nnn([C@@H]3C[C@H](OCCO)[C@@H](O)[C@H]3O)c2n1 | 2.6 | > 200 |
| CCSc1nc(N[C@@H]2C[C@H]2c2ccc(F)c(F)c2)c2nnn(C)c2n1 | 0.97 | > 200 |
| Nc1nc(SCCCO)nc2c1nnn2[C@@H]1C[C@H](O)[C@@H](O)[C@H]1O | 1 | > 200 |
| CC(O)CSc1nc(N)c2nnn([C@@H]3C[C@H](O)[C@@H](O)[C@H]3O)c2n1 (stereo partly specified) | 1 | > 200 |
| O[C@@H]1[C@H](O)[C@@H](O)C[C@H]1n1nnc2c(N[C@@H]3C[C@H]3c3ccc(F)c(F)c3)ncnc21 | 1 | > 200 |
| CCCSc1nc(N[C@@H]2C[C@H]2c2ccc(F)c(F)c2)c2nnn([C@@H]3C[C@H](OCCO)[C@@H](O)[C@H]3O)c2n1 [TICAGRELOR] | 4.3 | 25 (≈ 13.1 µg/mL) |
